# Source: PubChem (several laboratories)
# Ecoli tolC: growth inhibitors of E. coli tolC mutant, primary screen, strain BW25113 ΔtolC::kan, 384-well | growth inhibition, % at 10 µM (by protocol) | hit rate 2.2% among 65,000 | OD615;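 active = growth inhibition at or above a cutoff equal to the mean over every tested compound plus 3 SD, cut at about 60% in these data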;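 note: growth measured after 20 h incubation at 37 °C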
#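 test system = E. coli BW25113 ΔtolC::kan bacteria | medium = LB with kanamycin 50 µg/mL | signal = OD at 615 nm | schedule = 37 °C, 20 h exposure | evaluation = % inhibition of E. coli growth | compound dosing = one dose of 10 µM final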
# H69AR inhibit: proliferation blockers of H69AR lung cancer cells, primary screen, cell-based, human, 86K library; H69AR lung tumor viability, ATP luminescence, 72 h; active compounds read low; viability, % at 10 µM; hit rate 6% among 85,000; AID 598, 2007;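 active = viability at or below 40%; inactive = viability above 40%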;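 note: multidrug resistant small cell line overexpressing MRP-1 efflux transporter; 100% = mean luminescence of untreated control wells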
# HUVEC prolif 384: inhibitors of HUVEC proliferation, primary screen, cell-based, 384-well. CellTiter-Glo luminescence, 72 h; active compounds read low. viability, % at 10 µM (by protocol). hit rate 1.1% among 86,000. AID 648, 2007;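 active = viability at or below 30%; inactive = viability above 30%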;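 note: 100% = median luminescence of DMSO-only cell control wells on each plate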
# Ecoli WT expand: growth inhibitors of wild-type E. coli, primary screen, strain BW25113, expanded library, OD600 | hit rate 0.15% among 98,000 | growth inhibition, % at 100 µM | OD600 absorbance;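 active = growth inhibition above about 50% at one test dose, limit read from the data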;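 note: growth measured after 20 h incubation at 37 °C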
# Fibroblast inh: antiproliferative effect on LL 47 fibroblasts – human, LL 47 cells, CellTiter-Glo luminescence, primary screen | hit rate 1.1% among 85,000 | viability, % at 10 µM | LL 47 human lung fibroblast viability, ATP luminescence; active compounds read low;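 active = viability at or below 50% in the single dose screen; inactive = viability above 50%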;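 note: compound exposure lasted 72 h before the ATP readout; 100% = median luminescence of untreated cell-only wells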
#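 Test system: LL 47 human lung fibroblasts; Quantity: 1,150 cells/well; Buffer or medium: IMEM plus 15% FBS; Dosing: tenfold compound dosing solution, DMSO at 0.1%; Timing: overnight cell rest, 72 h compound treatment at 37 °C; Detection: ATP-based CellTiter-Glo luminescent readout; Read-out basis: viability percentage against median untreated-cell control; Controls: cell-only wells, no compound.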
# Jurkat viability: cytotoxicity toward Jurkat T cells, primary screen, cytotoxicity control, cell-based, Jurkat E6.1, 60K MLSMR library. hit rate 1.2% among 56,000. Jurkat E6.1 viability, ATP luminescence, 48 h. inhibition, % at 4 µM;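 active = inhibition above the mean inhibition of all tested compounds plus 3 SD, cut at about 28% in these data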
# Active calls of the source: *; . = not tested or not shown. Rows were chosen to be rich in hits. Some 6.4% of all compounds tested hit in one or more screens of this group.
SMILES,Ecoli tolC,H69AR inhibit,HUVEC prolif 384,Ecoli WT expand,Fibroblast inh,Jurkat viability
COc1cccc2sc(Nc3nnc(-c4ccc(F)cc4)o3)nc12,.,35*,2.9*,-14,62,.
Cc1cc(C)nc(-n2nc(C)cc2NC(=O)CN2CCCC(C)C2)n1 (stereo not drawn),10,63,106,6,89,3
Cc1onc(-c2c(F)cccc2Cl)c1C(=O)Nc1sc2c(c1C(N)=O)CCC2,.,16*,70,-18,76,.
c1cncc(-c2nc(NCC3COc4ccccc4O3)c3ccccc3n2)c1 (stereo not drawn),.,16*,57,-4,87,.
Cc1ccc(NC(=O)C2CC=CCC2C(=O)N2CCCCC2)cc1 (stereo not drawn),-2,96,89,7,100,-3
C=CCSc1nnc2nc3[nH]c4c(C)cccc4c3nn12,.,.,.,-14,.,.
Cc1c(Cl)cccc1-c1ccc(/C=N/n2cnnc2)o1,.,90,27*,-10,92,.
CCC(C)N(C(=O)COC(=O)Cc1n[nH]c(=O)c2ccccc12)C1CCS(=O)(=O)C1 (stereo not drawn),-8,100,98,7,101,9
CCCn1c(SCC(=O)NCCc2ccccc2)nnc1-c1ccco1,.,96,97,.,101,.
CCn1c(=O)cc(SCC(=O)NCc2ccc(C)o2)c2ccccc21,.,101,60,1,83,.
CCOc1cc(C#N)c(NC(=O)c2cccnc2Cl)cc1OCC,.,96,104,4,98,.
CCC(C)(C)n1nnnc1C(c1cccnc1)N1CCN(c2cccc(C(F)(F)F)c2)CC1 (stereo not drawn),.,78,88,-8,94,.
O=C(CSc1ncnc2c1nnn2-c1ccc(F)cc1)N1CCN(c2ccccc2)CC1,11,27*,89,.,98,.
Cc1ccc2cc(C3C(C#N)=C(N)Oc4c3ccc3cccnc43)c(=O)[nH]c2c1 (stereo not drawn),.,37*,80,-10,51,.
COc1ccc(-c2cc3ccccc3oc2=O)cc1NC(=O)c1ccc([N+](=O)[O-])o1,.,.,.,-4,.,.
O=C(CCCc1nc(-c2ccc(Cl)cc2)no1)Nc1cccnc1,27,111,64,9,108,42*
N=C1C(c2nc3ccccc3s2)=C(O)CN1Cc1ccccc1,.,17*,46,.,52,.
CCc1ccc(NC(=O)CSc2nc3ccccc3c(=O)n2CCCC(=O)N2CCCC2)cc1,.,30*,55,-16,74,.
Cc1nc(N2CCN(C(c3ccccc3)c3ccccc3)CC2)nc2c1C(=O)CCC2,-13,.,101,.,94,3
CCn1cc(C(=O)NCc2cccs2)c(=O)c2cc(S(=O)(=O)N3CCOCC3)ccc21,-7,65,98,.,96,9
CCOC(=O)c1cccc(NC(=O)CSc2nc3ccccc3c(=O)n2CC)c1,-9,40*,70,-2,79,-7
CC(=O)Nc1ccccc1N(C)S(=O)(=O)c1ccc(C)cc1,-24,37*,80,-1,101,45*
CCCCOc1ccc(-c2nnn(CC(=O)NCc3ccco3)n2)cc1,.,29*,57,-4,52,18
c1ccc(-c2nc(NCc3cccnc3)c3oc4ccccc4c3n2)cc1,13,38*,67,-10,87,0
Cc1ccc(NC(=O)NC2=N/C(=C(/C#N)C(=O)N3CCCC3)c3ccccc32)cc1,-2,37*,105,.,110,0
SMILES,Ecoli tolC,H69AR inhibit,HUVEC prolif 384,Ecoli WT expand,Fibroblast inh,Jurkat viability
O=C(Nc1nnc(-c2ccc3c(c2)CCCC3)o1)c1ccccc1,.,38*,23*,25,64,.
CCOc1ccccc1N(CC(=O)N1CCOCC1)S(=O)(=O)c1ccc(SC)cc1,1,75,105,1,95,-1
CCOC(=O)C1=C(O)/C(=C/c2ccc(C)o2)SC1=NC(=O)c1ccccc1C,.,17*,64,.,58,.
Cc1ccc(C2CC(c3ccccc3OC(F)F)Nc3ncnn32)cc1 (stereo not drawn),26,.,.,-1,.,-5
COC(=O)c1cn(NC(=O)c2cnccn2)c(=O)c2ccccc12,99*,46,68,1,82,.
c1ccc(Cn2nnnc2C(c2cccnc2)N2CCN(c3ccccc3)CC2)cc1 (stereo not drawn),13,95,97,5,98,2
CC1(C)CC(=O)c2sc(NC(=O)CCS(=O)(=O)c3ccccc3)nc2C1,.,1.1*,78,5,50,.
O=C(Nc1nnc(-c2ccc3c(c2)CCCC3)o1)c1ccccc1Cl,98*,23*,23*,6,72,1
Cn1c(CCN2CCN(c3ccc(F)cc3)CC2)nc2cc(NC(=O)c3ccco3)ccc21,8,44,96,12,95,1
O=C(CS(=O)(=O)c1ccccc1)Nc1nc(-c2ccccc2)cs1,100*,72,89,-5,98,-2
COc1ccc(S(=O)(=O)Nc2cc3c(C(C)=O)c(C)oc3c3ccccc23)cc1,.,25*,37,6,51,.
COc1ccc(S(=O)(=O)Nc2ccc(S(=O)(=O)N3CCCCC3)cc2)cc1,74*,90,96,1,.,9
COc1cc2c(cc1OC)C(c1cc3cc4c(cc3[nH]c1=O)OCO4)N(C(=O)C(C)C)CC2 (stereo not drawn),.,87,100,.,99,.
N#Cc1cc2c(nc1SCC(=O)Nc1sc3c(c1C#N)CCC3)CCC2,.,34*,57,-3,86,.
CC(=O)NNC(=O)C(O)(c1ccccc1)c1ccccc1,.,.,.,-1,.,.
c1ccc2c(CSCCc3ccncc3)cccc2c1,.,34*,85,2,103,.
Cc1cc(C)c2c3c(cn2n1)c(=O)n(C)c(=O)n3C,.,73,93,.,99,.
CS(=O)(=O)N(Cc1ccccc1)c1ccccc1C(=O)N1CCN(c2ccccc2)CC1,.,89,104,3,102,.
COc1cc2c(cc1OC)C(C)N(C(=O)c1cc3ccccc3o1)CC2 (stereo not drawn),18,65,110,-11,93,28*
N#CCCS(=O)(=O)c1nnnn1-c1ccccc1,-27,0.4*,58,.,67,5
O=C(/C=C/c1ccc(OCCCF)cc1)NCc1ccc(Cl)cc1,.,.,.,-6,.,.
COC(=O)c1ccc(-c2ccco2)n1Cc1nc(-c2ccc(OC)c(OC)c2)oc1C,6,36*,81,-8,89,-2
Cc1cc(C)n(-c2nnc(C)n2/N=C/c2ccccc2OCc2ccccc2Cl)n1,23,16*,61,10,77,2
CCCC(=O)Nc1ccccc1N1CCN(C(=O)C(C)C)CC1,-19,91,92,3,99,-8
Cn1c(C(=O)NCc2ccccc2)cc2oc3ccccc3c21,.,86,75,-3,77,.
Cc1oc(-c2ccccc2)cc1C(=O)Nc1ccc(N(C)C)cc1,.,92,80,2,107,.
C=CCNc1ncnc2c1ncn2C1OC(CO)C(O)C1O (stereo not drawn),-25,31*,41,3,40*,-2
